Laboratory results reported in ChEMBL document CHEMBL4007442, “Discovery of a Potent and Selective Sphingosine Kinase 1 Inhibitor through the Molecular Combination of Chemotype-Distinct Screening Hits” (J Med Chem, 2017).

Assays:
Sphingosine kinase 2 = biological target: T1, Sphingosine kinase 2 (Homo sapiens, UniProt Q9NRA0); experiment: Inhibition of SPHK2 (unknown origin) by FITC-based caliper assay
T1 sequence (Q9NRA0 whole entry): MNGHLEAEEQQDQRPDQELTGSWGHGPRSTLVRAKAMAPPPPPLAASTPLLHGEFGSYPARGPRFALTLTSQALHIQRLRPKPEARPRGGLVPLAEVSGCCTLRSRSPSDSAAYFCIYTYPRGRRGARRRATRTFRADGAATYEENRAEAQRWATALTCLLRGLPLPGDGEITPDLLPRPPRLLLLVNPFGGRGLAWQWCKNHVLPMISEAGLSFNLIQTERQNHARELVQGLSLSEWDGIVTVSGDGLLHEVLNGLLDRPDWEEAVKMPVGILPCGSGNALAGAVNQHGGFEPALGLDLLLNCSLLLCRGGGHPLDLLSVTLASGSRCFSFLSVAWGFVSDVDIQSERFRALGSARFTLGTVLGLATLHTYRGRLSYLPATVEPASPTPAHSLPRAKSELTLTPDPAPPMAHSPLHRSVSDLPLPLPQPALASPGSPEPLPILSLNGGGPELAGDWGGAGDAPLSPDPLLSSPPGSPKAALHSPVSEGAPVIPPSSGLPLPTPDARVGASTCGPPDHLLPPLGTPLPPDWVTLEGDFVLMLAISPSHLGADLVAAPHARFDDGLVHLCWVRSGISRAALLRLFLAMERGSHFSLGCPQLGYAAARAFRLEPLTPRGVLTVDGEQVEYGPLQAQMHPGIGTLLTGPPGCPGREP
How it was run: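 Recombinant SphK2 enzyme assay measuring FITC-S1P formation, with product resolved by microfluidic mobility-shift separation. Dose-response gives IC50. Reported values are the mean of two or more independent assays.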

Sphingosine kinase 1 [1] = biological target: T2, Sphingosine kinase 1 (Homo sapiens, UniProt Q9NYA1); experiment: Inhibition of human C-terminal His6-tagged SPHK1 expressed in fall armyworm sf9 cells assessed as reduction in S1P formation using sphingosine as substrate after 1 hr by FITC-based caliper assay
Sphingosine kinase 1 [2] = biological target: T2, Sphingosine kinase 1; experiment: Inhibition of SPHK1 in human whole-blood using C17-sphingosine as substrate assessed as reduction in C17-S1P production preincubated for 30 mins followed by substrate addition measured after 10 mins by MS analysis
Sphingosine kinase 1 [3] = biological target: T2, Sphingosine kinase 1; experiment: Inhibition of SPHK1 in human MDA1483 cells using C17-sphingosine as substrate assessed as reduction in C17-S1P formation preincubated for 30 mins with substrate measured after 15 mins by LC-MS analysis; type: cell-based
Sphingosine kinase 1 [4] = biological target: T2, Sphingosine kinase 1; experiment: Inhibition of human C-terminal His6-tagged SPHK1 expressed in fall armyworm sf9 cells assessed as reduction in ADP formation using sphingosine as substrate preincubated for 15 mins followed by substrate addition after 1 hr by transcreener-based fluorescence polarization assay
Sphingosine kinase 1 [5] = biological target: Sphingosine kinase 1 (Homo sapiens, UniProt Q9NYA1, S225A); experiment: Binding affinity to human C-terminal His6-tagged SPHK1 S225A mutant expressed in fall armyworm sf9 cells after 1 hr by ITC analysis
[6] = Cytotoxicity in human MDA1483 cells at 50 uM by MTT assay; type: cell-based; details: mda1483, 50 µM
[7] = biological target: Sphingosine 1-phosphate receptor 5 (Homo sapiens, UniProt Q9H228); experiment: Binding affinity to S1PR5 (unknown origin)
[8] = Solubility of the compound; type: physicochemical
[9] = biological target: Sphingosine 1-phosphate receptor 3 (Homo sapiens, UniProt Q99500); experiment: Binding affinity to S1PR3 (unknown origin)
Sequence of Sphingosine 1-phosphate receptor 3 (Q99500 whole entry): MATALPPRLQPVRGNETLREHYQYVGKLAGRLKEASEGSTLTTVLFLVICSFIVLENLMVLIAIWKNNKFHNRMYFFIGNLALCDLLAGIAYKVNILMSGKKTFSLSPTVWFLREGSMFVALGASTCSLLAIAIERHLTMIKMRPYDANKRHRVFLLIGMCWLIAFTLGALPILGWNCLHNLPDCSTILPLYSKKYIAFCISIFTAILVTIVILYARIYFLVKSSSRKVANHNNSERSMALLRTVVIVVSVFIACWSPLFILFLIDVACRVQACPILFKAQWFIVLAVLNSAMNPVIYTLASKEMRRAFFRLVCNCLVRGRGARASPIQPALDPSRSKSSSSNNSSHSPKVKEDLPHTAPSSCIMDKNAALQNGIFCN

T2 sequence (Q9NYA1 whole entry): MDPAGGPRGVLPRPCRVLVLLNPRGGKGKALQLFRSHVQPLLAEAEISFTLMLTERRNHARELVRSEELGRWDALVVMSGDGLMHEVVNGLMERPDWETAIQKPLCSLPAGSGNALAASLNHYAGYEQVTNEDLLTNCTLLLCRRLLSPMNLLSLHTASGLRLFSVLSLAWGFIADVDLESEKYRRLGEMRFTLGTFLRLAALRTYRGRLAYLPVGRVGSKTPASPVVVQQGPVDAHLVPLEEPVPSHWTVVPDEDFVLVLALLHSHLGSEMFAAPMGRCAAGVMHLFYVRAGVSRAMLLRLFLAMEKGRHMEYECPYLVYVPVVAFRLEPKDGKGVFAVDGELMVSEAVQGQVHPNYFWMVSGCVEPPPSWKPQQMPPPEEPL
Sequence of Sphingosine kinase 1 (Homo sapiens, UniProt Q9NYA1, S225A) (Q9NYA1 whole entry S225A): as the sequence (Q9NYA1 whole entry) above, with S225A counted along it
Sequence of Sphingosine 1-phosphate receptor 5 (Q9H228 whole entry): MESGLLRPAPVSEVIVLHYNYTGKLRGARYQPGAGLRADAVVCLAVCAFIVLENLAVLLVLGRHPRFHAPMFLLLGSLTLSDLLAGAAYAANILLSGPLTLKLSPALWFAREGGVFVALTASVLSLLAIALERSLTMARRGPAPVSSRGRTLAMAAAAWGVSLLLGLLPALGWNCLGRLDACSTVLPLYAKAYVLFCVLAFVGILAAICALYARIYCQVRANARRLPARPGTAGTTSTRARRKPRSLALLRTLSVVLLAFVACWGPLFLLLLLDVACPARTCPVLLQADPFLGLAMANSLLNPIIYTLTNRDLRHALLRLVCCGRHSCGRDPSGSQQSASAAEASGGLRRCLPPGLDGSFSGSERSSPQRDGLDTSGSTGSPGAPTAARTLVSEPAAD

Row | IC50 (Sphingosine kinase 2) [nM] | IC50 (Sphingosine kinase 1 [1]) [nM] | IC50 (Sphingosine kinase 1 [2]) [nM] | IC50 (Sphingosine kinase 1 [3]) [nM] | IC50 (Sphingosine kinase 1 [4]) [nM] | Kd (Sphingosine kinase 1 [5]) [µM] | IC50 [7] [µM] | solubility [8] | IC50 [9] [µM] | SMILES | Activity [6]
1 | 465 | 2 | 6.4 | 0.17 | 2 | – | – | – | – | Cc1cc(CS(=O)(=O)c2ccccc2)cc(OCc2ccc(CN3C[C@@H](O)[C@H](O)C3)cc2)c1 | –
2 | 7230 | 3.9 | 38 | 1 | 3.9 | – | – | – | – | Cc1cc(CS(=O)(=O)c2ccccc2)cc(OCc2ccc(CN3C[C@@H](O)[C@@H](O)C3)cc2)c1 | –
3 | 145 | 9820 | > 8800 | 1200 | 3670 | – | – | – | – | O=C(Nc1cccc(OCc2ccc(CN3CCC[C@@H]3CO)cc2)c1)c1ccccc1 | –
4 | > 100000 | > 100000 | – | > 100000 | > 100000 | – | – | – | – | Cc1nc2ccc(-c3ccc(CN4CCC[C@H]4CO)cc3)cc2n1C[C@@H]1CCCO1 | –
5 | < 1.7 | < 1.7 | 1.5 | 0.03 | 0.7 | – | – | – | – | OC[C@H]1CCCN1Cc1ccc(COc2cccc(C3CCCCC3)c2)cc1 | –
6 | – | – | – | 440 | 290 | – | – | – | – | Cc1nc2ccc(-c3ccc(CN4CCC[C@@H]4CO)cc3)cc2n1CC(C)C | –
7 | > 100000 | 12700 | – | 2100 | 4600 | 12 | – | – | – | Cc1nc2ccc(-c3ccc(CN4CCC[C@@H]4CO)cc3)cc2n1C[C@@H]1CCCO1 | –
8 | 164 | 40.4 | 1470 | 1.7 | 10 | – | – | – | – | O=S(=O)(Cc1cccc(OCc2ccc(CN3CCC[C@@H]3CO)cc2)c1)C1CC1 | –
9 | – | – | – | 30 | 28 | – | – | – | – | Cc1cc(CS(=O)(=O)c2ccccc2)cc(OCc2ccc(CN3CC[C@@H](O)C3)cc2)c1 | –
10 | 443 | 2.6 | 5.2 | 0.03 | 3 | – | – | – | – | Cc1cc(CS(=O)(=O)c2ccccc2)cc(OCc2ccc(CN3CC[C@H](O)C3)cc2)c1 | –
11 | 46000 | 870 | – | 81 | 190 | 2.9 | – | – | – | Cc1nc2ccc(-c3ccc(CN4CCC[C@@H]4CO)cc3)cc2n1C[C@H]1CCCO1 | –
12 | < 1.7 | 4.8 | 19 | 0.6 | 0.8 | – | – | – | – | CC(C)c1cccc(OCc2ccc(CN3CCC[C@@H]3CO)cc2)c1 | –
13 | – | – | – | 4 | 7 | – | – | – | – | Cc1nc2ccc(-c3ccc(CN4CCC[C@@H]4CO)cc3)cc2n1CCC(C)C | –
14 | > 100000 | > 100000 | – | 9800 | 31000 | – | – | – | – | Cc1nc2ccc(-c3ccc(CN4CCC[C@H]4CO)cc3)cc2n1C[C@H]1CCCO1 | –
15 | 164 | 2.4 | 35 | 0.3 | 2 | – | – | – | – | O=S(=O)(Cc1cccc(OCc2ccc(CN3CCC[C@@H]3CO)cc2)c1)c1ccccc1 | –
16 | – | – | – | 4 | 8 | – | – | – | – | Cc1nc2ccc(-c3ccc(CN4CCC[C@@H]4CO)cc3)cc2n1CCC1CCC1 | –
17 | – | – | – | 519 | 439 | – | – | – | – | CS(=O)(=O)Cc1cccc(OCc2ccc(CN3CCC[C@@H]3CO)cc2)c1 | –
18 | – | – | – | 250 | 440 | – | – | – | – | Cc1nc2ccc(-c3ccc(CN4CCC[C@@H]4CO)cc3)cc2n1Cc1ccccc1 | –
19 | – | – | – | – | > 100000 | – | – | – | – | Cc1nc2ccc(-c3ccc(CN4CCCC4)cc3)cc2n1C[C@H]1CCCO1 | –
20 | 39600 | 1400 | – | 180 | 1700 | – | > 10 | Insoluble | > 10 | Cc1cc(CS(=O)(=O)c2ccccc2)cc(OCc2ccc3[nH]c(N)nc3c2)c1 | Non-Toxic
21 | – | 48000 | – | 27000 | 48000 | – | – | – | – | Cc1cc(CS(=O)(=O)c2ccccc2)cc(OCc2ccc3[nH]cnc3c2)c1 | –
22 | 35100 | 14.6 | – | 3.5 | 5.3 | – | – | – | – | Cc1cc(CS(=O)(=O)c2ccccc2)cc(OCc2ccc(CNCCO)cc2)c1 | –
23 | 2.4 | 25 | 173 | 1.7 | 4.5 | – | – | – | – | Cc1nc(-c2cccc(OCc3ccc(CN4CCC[C@@H]4CO)cc3)c2)no1 | –
24 | – | – | – | 10 | 11 | – | – | – | – | Cc1nc2ccc(-c3ccc(CN4CCC[C@@H]4CO)cc3)cc2n1CC1CCCC1 | –
